Measured values from ChEMBL document CHEMBL3120084, “Structure-function relationships of Nile blue (EtNBS) derivatives as antimicrobial photosensitizers” (Eur J Med Chem, 2014).
Calls of active or inactive are those of the source. No cut-off for these calls is given here.

How the values were obtained:
[1] = Induction of reactive oxygen species generation at 5 uM using singlet oxygen sensor green probe by microplate spectrophotometer analysis in presence of 1 J/cm'2 to 15 J/cm'2 of light; format: physicochemical
Method in brief: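 Cell-free assay in PBS: compound at 5 μM final with SOSG probe at 5 μM final, 4 wells per group. 635-nm light given in sequential doses of 1 to 15 J/cm2. Fluorescence read in slow kinetic mode at excitation 505 nm and emission 525 nm.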

[2] = tested on: Staphylococcus aureus; experiment: Drug uptake in Staphylococcus aureus 8325-4 incubated for 10 mins in dark by fluorescence analysis; format: ADME, organism-based; settings: in vivo
Method in brief: (§1)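 Cells (10^8/ml) held with compound at 0.05-10 μM for 10 min in dark at room temperature. They were then pelleted, washed twice in PBS and lysed in RIPA for 30 min at room temperature. Lysate fluorescence was read at compound-specific wavelengths and converted with per-compound calibration curves. Values were normalized to protein measured by BCA against BSA standards.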

[3] = tested on: Enterococcus faecalis; experiment: Dark toxicity against Enterococcus faecalis ATCC 29212 at 0.1 to 100 uM after 10 mins; format: organism-based; settings: in vivo
Method in brief: (§2)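 Dark controls: 10^8 CFU/ml in PBS with photosensitizer for 10 min at room temperature, no illumination. Solvent controls contained 2% DMA. Viability read as CFU after serial dilution, plating on nutrient agar and 18 h dark incubation at 37°C; triplicate.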

[4] = tested on: Enterococcus faecalis; experiment: Antimicrobial activity against Enterococcus faecalis ATCC 29212 assessed as log reduction in bacterial CFU incubated for 10 mins prior to irradiation with 10 J/cm2 of light; format: functional
Method in brief: (§3)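 Bacteria grown overnight in BHI broth at 37°C with shaking, refreshed 3 h, adjusted to OD600 0.5 (10^8 CFU/ml), pelleted and resuspended in PBS. Suspensions held with photosensitizer (0.1-100 μM, diluted from 5 mM DMA stock) 10 min in dark at room temperature, then 635-nm light at 10 J/cm2 and 50 mW/cm2. Surviving CFU counted by serial dilution on nutrient agar after 18 h at 37°C; triplicates.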

[5] = tested on: Staphylococcus aureus; experiment: Antimicrobial activity against Staphylococcus aureus 8325-4 assessed as log reduction in bacterial CFU incubated for 10 mins prior to irradiation with 10 J/cm2 of light; format: functional; method in brief: as §3
[6] = Induction of reactive oxygen species generation at 5 uM using hydroxyphenyl-fluorescein probe by microplate spectrophotometer analysis in presence of 1 J/cm'2 to 15 J/cm'2 of light; format: physicochemical
Method in brief: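 Cell-free assay in PBS: compound at 5 μM final with HPF probe at 5 μM final, 4 wells per group. 635-nm light given in sequential doses of 1 to 15 J/cm2. Fluorescence read in slow kinetic mode at excitation 490 nm and emission 515 nm, 2 nm bandpass.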

[7] = tested on: Enterococcus faecalis; experiment: Drug uptake in Enterococcus faecalis ATCC 29212 incubated for 10 mins in dark by fluorescence analysis; format: ADME, organism-based; settings: in vivo; method in brief: as §1
[8] = tested on: Acinetobacter baumannii; experiment: Drug uptake in Acinetobacter baumannii ATCC 51393 incubated for 10 mins in dark by fluorescence analysis; format: ADME, organism-based; settings: in vivo; method in brief: as §1
[9] = tested on: Escherichia coli; experiment: Drug uptake in Escherichia coli ATCC 53868 incubated for 10 mins in dark by fluorescence analysis; format: ADME, organism-based; settings: in vivo; method in brief: as §1
[10] = tested on: Staphylococcus aureus; experiment: Dark toxicity against Staphylococcus aureus 8325-4 at 0.1 to 100 uM after 10 mins; format: organism-based; settings: in vivo; method in brief: as §2
[11] = Octanol-phosphate buffered saline partition coefficient, log P of the compound at 100 uM after 30 mins; format: physicochemical
Method in brief: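 Compound (100 μM) in 1.5 mL octanol plus 1.5 mL PBS, stirred overnight at room temperature, then left 30 min for phases to separate. Each phase was read by absorbance at the compound's peak, undiluted and diluted 1:2 and 1:10. Log10 of the octanol/PBS ratio is reported.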

[12] = tested on: Acinetobacter baumannii; experiment: Antimicrobial activity against Acinetobacter baumannii ATCC 51393 assessed as log reduction in bacterial CFU incubated for 10 mins prior to irradiation with 10 J/cm2 of light; format: functional; method in brief: as §3
[13] = tested on: Escherichia coli; experiment: Antimicrobial activity against Escherichia coli ATCC 53868 assessed as log reduction in bacterial CFU incubated for 10 mins prior to irradiation with 10 J/cm2 of light; format: functional; method in brief: as §3
[14] = tested on: Acinetobacter baumannii; experiment: Dark toxicity against Acinetobacter baumannii ATCC 51393 at 0.1 to 100 uM after 10 mins; format: organism-based; settings: in vivo; method in brief: as §2
[15] = tested on: Escherichia coli; experiment: Dark toxicity against Escherichia coli ATCC 53868 at 0.1 to 100 uM after 10 mins; format: organism-based; settings: in vivo; method in brief: as §2
[16] = tested on: Staphylococcus aureus; experiment: Dark toxicity against Staphylococcus aureus 8325-4 at 50 uM after 10 mins; format: organism-based; settings: in vivo; method in brief: as §2
[17] = tested on: Escherichia coli; experiment: Dark toxicity against Escherichia coli ATCC 53868 at 50 uM after 10 mins; format: organism-based; settings: in vivo; method in brief: as §2
[18] = tested on: Acinetobacter baumannii; experiment: Dark toxicity against Acinetobacter baumannii ATCC 51393 at 50 uM after 10 mins; format: organism-based; settings: in vivo; method in brief: as §2
[19] = tested on: Enterococcus faecalis; experiment: Dark toxicity against Enterococcus faecalis ATCC 29212 at 50 uM after 10 mins; format: organism-based; settings: in vivo; method in brief: as §2

Activity [1] | Drug uptake [2] | Activity [6] | Drug uptake [7] | Drug uptake [8] | Drug uptake [9] | logP at 0.5 h, 100 µM [11] | Compound | Activity [3] | log10cfu [4] | log10cfu [5] | Activity [10] | Activity [12] | Activity [13] | Activity [14] | further results
Active | Active | Active | Active | Active | Active | 2.87 | CC/N=c1/cc2sc3cc(N(CC)CC)ccc3nc-2c2ccccc12.Cl | – | >6 | >6 | – | – | – | – | Activity [16]: Non-toxic; log10cfu [12]: >6; Activity [17]: Toxic; Activity [18]: Toxic; log10cfu [13]: >6; Activity [19]: Toxic
Active | Active | Active | Active | Active | Active | 1.77 | CC/N=c1/cc2sc3cc(N(CC)CC)ccc3nc-2c2c(N)cccc12.Cl | – | – | <3 | – | – | – | – | –

Further lines, the molecule ahead of its results:

Compound | Activity [1] | Drug uptake [2] | Activity [6] | Drug uptake [7] | Drug uptake [8] | Drug uptake [9] | logP at 0.5 h, 100 µM [11] | Activity [3] | log10cfu [4] | log10cfu [5] | Activity [10] | Activity [12] | Activity [13] | Activity [14] | further results
CC/N=c1/cc2sc3cc(N(CC)CC)ccc3nc-2c2c([N+](=O)[O-])cccc12.Cl | Active | Active | Active | Active | Active | Active | 2.03 | Toxic | 5 | 5 | Toxic | – | – | – | –
CC/N=c1/cc2sc3cc(N(CC)CC)ccc3nc-2c2c(NC(C)=O)cccc12.Cl | Active | – | Active | – | – | – | 1.36 | – | – | – | – | inactive | inactive | Toxic | Activity [15]: Toxic
CCN(CC)c1ccc2nc3c4ccccc4/c(=N\CCNC(=N)N)cc-3sc2c1.Cl.Cl | Active | Active | Active | Active | Active | Active | 0.49 | Toxic | >5 | >5 | Toxic | – | – | Toxic | log10cfu [12]: >5; log10cfu [13]: >5
CCCS(=O)(=O)N(CC)c1cccc2/c(=N\CC)cc3sc4cc(N(CC)CC)ccc4nc-3c12.Cl | Active | Active | Active | Active | Active | Active | 2.19 | Toxic | >5 | 4 | Toxic | inactive | inactive | – | –
CCCS(=O)(=O)N(CC)c1cccc2c3nc4ccc(N(CC)CC)cc4sc-3c/c(=N\CC)c12.Cl | Active | Active | Active | Active | Active | Active | 2.45 | Non-toxic | – | >5 | Non-toxic | inactive | inactive | Non-toxic | Activity [15]: Toxic
